Experimental data from ChEMBL document CHEMBL2040777, “N-Aryl-N'-(chroman-4-yl)ureas and thioureas display in vitro anticancer activity and selectivity on apoptosis-resistant glioblastoma cells: screening, synthesis of simplified derivatives, and structure-activity relationship analysis” (Eur J Med Chem, 2012).
The source made the active and inactive calls. No cut-off for these calls is given here.

Legend:
B16-F10 = assay: Growth inhibition of mouse B16F10 cells after 72 hrs by MTT assay; format: functional, cell-based; settings: B16-F10, 72 h
[1] = Growth inhibition of human U373 cells after 72 hrs by MTT assay; format: functional, cell-based, U-373MG ATCC; settings: U373 MG
Summary of the method: (§1)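 Glioma lines were grown in RPMI with 10% heat-inactivated FCS, 4 mM glutamine, gentamicin and penicillin-streptomycin. Cells were plated for 24 h at 10,000–40,000 cells/mL, then exposed to compound for 72 h. MTT reduction to formazan was read at 570 nm (reference 630 nm). Six replicates were run.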

[2] = Growth inhibition of human Hs683 cells after 72 hrs by MTT assay; format: functional, cell-based; settings: Hs 683, 72 h; summary of the method: as §1
U-373MG ATCC [3] = assay: Induction of apoptosis in human U373 cells assessed as increase in subG1 cell population at 10 to 30 uM after 24 hrs by flow cytometric analysis; format: functional, cell-based
T98G [4] = assay: Selectivity index, ratio of IC50 for mouse astrocytes to IC50 for human T98G cells
[5] = Selectivity index, ratio of IC50 for mouse astrocytes to IC50 for human U373 cells; design: species or system U-373MG ATCC
T98G [6] = assay: Growth inhibition of human T98G cells after 72 hrs by MTT assay; format: functional, cell-based; summary of the method: as §1
Hs 683 = assay: Selectivity index, ratio of IC50 for mouse astrocytes to IC50 for human Hs683 cells
[7] = Cell cycle arrest in human U373 cells assessed as accumulation at G0/G1 phase at 10 to 30 uM after 24 hrs by propidium iodide staining-based flow cytometric analysis; format: functional; settings: U-373MG ATCC
[8] = Growth inhibition of human U373 cells assessed as global growth ratio after 72 hrs by quantitative videomicroscopic analysis relative to untreated control; format: functional, U-373MG ATCC; settings: U373 MG
Summary of the method: (§2)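 U373 cells were cultured in 25 cm² flasks and filmed by computer-assisted phase-contrast time-lapse for 72 h, one image every 4 min. Growth level was the cell count in the last frame divided by the first. Global growth ratio was treated growth level over control growth level. Compounds were tested at 20 µM.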

[9] = Cytostatic activity against human U373 cells assessed as global growth ratio by measuring number of cells counted in the last and the first frame of study at 20 uM by quantitative videomicroscopic analysis; format: functional, U-373MG ATCC; summary of the method: as §2
[10] = Cell cycle arrest in human U373 cells assessed as accumulation at G0/G1 phase at 3 to 10 uM after 24 hrs by propidium iodide staining-based flow cytometric analysis; format: functional; settings: U-373MG ATCC
U-373MG ATCC [11] = assay: Induction of apoptosis in human U373 cells assessed as increase in subG1 cell population at 3 to 10 uM after 24 hrs by flow cytometric analysis; format: functional, cell-based

Row | IC50 (B16-F10) [µM] | SMILES | IC50 [1] [µM] | IC50 [2] [µM] | Ratio IC50 (T98G [4]) | Ratio IC50 [5] | IC50 (T98G [6]) [µM] | Ratio IC50 (Hs 683) | other results
1 | 20 | CC1(C)CC(NC(=O)Nc2ccccc2Cl)c2cc(Cl)ccc2O1 (configuration not stated) | 17 | 25 | >10 | >10 | 20 | >10 | Activity (U-373MG ATCC [3]): inactive; Activity [7]: Active; IC80 [8]: 20 µM; Ratio [9]: 0.2
2 | – | CC(=O)NC1CC(C)(C)Oc2ccc(Cl)cc21 (configuration not stated) | > 100 | – | – | – | – | – | –
3 | 5 | CC1(C)CC(NC(=S)Nc2cccc([N+](=O)[O-])c2)c2cc(Br)ccc2O1 (configuration not stated) | 4 | 3 | 2 | 2 | 4 | 2 | –
4 | – | O=[N+]([O-])c1ccc(NC(=S)NC2CCOc3ccc(Cl)cc32)cc1 (configuration not stated) | 8 | 6 | – | – | 12 | – | –
5 | – | CC(C)NC1=NS(=O)(=O)c2cc(F)c(Cl)cc2N1 | > 100 | – | – | – | – | – | –
6 | 6 | CC1(C)CC(NC(=S)Nc2cccc(C#N)c2)c2cc(Cl)ccc2O1 (configuration not stated) | 7 | 6 | <5 | <5 | 10 | <5 | –
7 | – | COc1ccc(Cl)cc1C(=O)NCCc1ccc(S(=O)(=O)NC(=O)NC2CCCCC2)cc1 [GLYBURIDE] | > 100 | – | – | – | – | – | Activity [7]: inactive
8 | – | COc1ccc(Cl)cc1CNC(=S)Nc1cccc([N+](=O)[O-])c1 | 32 | 23 | – | – | – | – | –
9 | – | CC1(C)CC(NC(=O)NCc2ccccc2)c2cc(F)ccc2O1 (configuration not stated) | 11 | 19 | – | – | 49 | – | –
10 | 7 | CC1(C)CC(NC(=S)Nc2cccc(C#N)c2)c2cc(Br)ccc2O1 (configuration not stated) | 6 | 4 | <5 | <5 | 9 | <5 | –
11 | – | COc1ccccc1NC(=S)NC1CC(C)(C)Oc2ccc(Br)cc21 (configuration not stated) | 22 | 40 | – | – | 42 | – | –
12 | – | COc1cccc(NC(=S)NC2CC(C)(C)Oc3ccc(Br)cc32)c1 (configuration not stated) | 66 | 81 | – | – | 87 | – | –
13 | – | CCOC(=O)NC1CC(C)(C)Oc2ccc(Cl)cc21 (configuration not stated) | > 100 | – | – | – | – | – | –
14 | – | CC(C)NC(=O)NC1CC(C)(C)Oc2ccc(Cl)cc21 (configuration not stated) | 62 | 85 | – | – | > 100 | – | –
15 | – | CC1(C)CC(NC(=O)NCc2ccccc2)c2cc(Cl)ccc2O1 (configuration not stated) | 66 | 47 | – | – | 15 | – | –
16 | 7 | CC1(C)CC(NC(=S)Nc2ccc(Cl)cc2)c2cc(Br)ccc2O1 (configuration not stated) | 7 | 9 | 2 | 2 | 22 | 2 | Activity [10]: Active; Activity (U-373MG ATCC [11]): inactive
17 | – | O=[N+]([O-])c1cccc(NC(=S)NC2CCOc3ccc(Cl)cc32)c1 (configuration not stated) | 8 | 7 | – | – | 10 | – | –
18 | – | CC1(C)CC(NC(=O)NCc2ccccc2)c2cc(Br)ccc2O1 (configuration not stated) | 27 | 38 | – | – | 38 | – | –
19 | 3 | CC1(C)CC(NC(=S)Nc2ccc([N+](=O)[O-])cc2)c2cc(Br)ccc2O1 (configuration not stated) | 9 | 3 | <2 | <2 | 5 | <2 | –
20 | – | CC1(C)CC(NC(=O)Nc2ccc(Cl)cc2)c2cc(F)ccc2O1 (configuration not stated) | 24 | 25 | – | – | 30 | – | –
21 | – | CC1(C)CC(NC(=S)Nc2ccc(C#N)cc2)c2cc(Br)ccc2O1 (configuration not stated) | 22 | 15 | 2 | 2 | 24 | 2 | –
22 | – | CCNC(=S)NC1CC(C)(C)Oc2ccc(Cl)cc21 (configuration not stated) | 96 | 72 | – | – | > 100 | – | –
23 | 3 | CC1(C)CC(NC(=S)Nc2ccc([N+](=O)[O-])cc2)c2cc(Cl)ccc2O1 (configuration not stated) | 3 | 2 | 2 | 2 | 4 | 2 | Activity [10]: Active; Activity (U-373MG ATCC [11]): inactive
24 | 17 | CC1(C)CC(NC(=S)Nc2ccccc2Cl)c2cc(Br)ccc2O1 (configuration not stated) | 34 | 22 | <5 | <5 | 8 | <5 | –
25 | 7 | CC1(C)CC(NC(=S)Nc2cccc(Cl)c2)c2cc(Br)ccc2O1 (configuration not stated) | 8 | 8 | <2 | <2 | 9 | <2 | –

Row | IC50 (B16-F10) [µM] | SMILES | IC50 [1] [µM] | IC50 [2] [µM] | Ratio IC50 (T98G [4]) | Ratio IC50 [5] | IC50 (T98G [6]) [µM] | Ratio IC50 (Hs 683) | other results
26 | – | O=[N+]([O-])c1cccc(NC(=S)NCc2cccc(Cl)c2)c1 | 32 | 41 | – | – | 61 | – | –
27 | 5 | CC1(C)CC(NC(=S)Nc2ccc(C#N)cc2)c2cc(F)ccc2O1 (configuration not stated) | 11 | 14 | 3 | 3 | 19 | 3 | –
28 | – | CC1(C)CC(NC(=O)Nc2ccccc2Cl)c2cc(F)ccc2O1 (configuration not stated) | 40 | 29 | – | – | 27 | – | –
29 | – | CCNC(=O)NC1CC(C)(C)Oc2ccc(Cl)cc21 (configuration not stated) | > 100 | – | – | – | – | – | –
30 | 6 | CC1(C)CC(NC(=S)Nc2cccc([N+](=O)[O-])c2)c2cc(Cl)ccc2O1 (configuration not stated) | 3 | 3 | 3 | 3 | 4 | 3 | Activity [10]: Active; Activity (U-373MG ATCC [11]): inactive
31 | – | CC1(C)CC(NC(=S)Nc2ccccc2)c2cc(Cl)ccc2O1 (configuration not stated) | 46 | 32 | – | – | 37 | – | –
32 | – | O=[N+]([O-])c1ccc(NC(=S)NCc2cccc(Cl)c2)cc1 | 27 | 27 | – | – | 20 | – | –
33 | – | CC1(C)CC(NC(=O)Nc2cccc(Cl)c2)c2cc(F)ccc2O1 (configuration not stated) | 39 | 38 | – | – | 45 | – | –
34 | 258 | Cn1nnc2c(C(N)=O)ncn2c1=O [TEMOZOLOMIDE] | 220 | 956 | – | – | 879 | – | –
35 | – | CC1(C)CC(NC(=O)NS(=O)(=O)c2ccccc2)c2cc(Cl)ccc2O1 (configuration not stated) | 96 | > 100 | – | – | > 100 | – | –
36 | – | CC1(C)CC(NC(=S)NCc2ccccc2)c2cc(Cl)ccc2O1 (configuration not stated) | 64 | 43 | – | – | 99 | – | –
37 | – | CC1(C)CC(NC(=S)NCc2ccccc2)c2cc(F)ccc2O1 (configuration not stated) | 27 | 25 | – | – | 40 | – | –
38 | – | CC1(C)CC(NC(=O)Nc2cccc(Cl)c2)c2cc(Br)ccc2O1 (configuration not stated) | 69 | 61 | – | – | 67 | – | –
39 | 4 | CC1(C)CC(NC(=S)Nc2ccc([N+](=O)[O-])cc2)c2cc(F)ccc2O1 (configuration not stated) | 3 | 3 | 5 | 5 | 5 | 5 | Activity [10]: Active; Activity (U-373MG ATCC [11]): inactive
40 | 35 | CC1(C)CC(NC(=S)Nc2cccc(C#N)c2)c2cc(F)ccc2O1 (configuration not stated) | 30 | 33 | – | – | 39 | – | –
41 | – | CC1(C)CC(NC(=S)NCc2ccccc2)c2cc(Br)ccc2O1 (configuration not stated) | 29 | 34 | – | – | 54 | – | –
42 | – | COc1ccc(NC(=S)NC2CC(C)(C)Oc3ccc(Br)cc32)cc1 (configuration not stated) | 40 | 29 | – | – | 33 | – | –
43 | 6 | CC1(C)CC(NC(=S)Nc2cccc([N+](=O)[O-])c2)c2cc(F)ccc2O1 (configuration not stated) | 6 | 6 | 2 | 2 | 9 | 2 | –
44 | – | CC(C)NC(=S)NC1CC(C)(C)Oc2ccc(Cl)cc21 (configuration not stated) | 57 | 34 | – | – | 91 | – | –
45 | – | COc1ccc(Cl)cc1CNC(=S)Nc1ccc([N+](=O)[O-])cc1 | 22 | 15 | – | – | 35 | – | –
46 | 7 | CC1(C)CC(NC(=S)Nc2ccc(C#N)cc2)c2cc(Cl)ccc2O1 (configuration not stated) | 10 | 6 | 3 | 3 | 10 | 3 | –
47 | – | CC1(C)CC(NC(=O)Nc2ccccc2)c2cc(Cl)ccc2O1 (configuration not stated) | 68 | 33 | – | – | 34 | – | –
48 | 9 | CC1(C)CC(NC(=O)Nc2ccc(Cl)cc2)c2cc(Br)ccc2O1 (configuration not stated) | 25 | 24 | 5 | 5 | 27 | 5 | –
49 | – | CCC(C)(C)NC1=NS(=O)(=O)c2cc(Cl)ccc2N1 | > 100 | – | – | – | – | – | –
